In ChEMBL document CHEMBL4411279, “Synthesis of new chalcone-based homoserine lactones and their antiproliferative activity evaluation” (Eur J Med Chem, 2019):
The source made the active and inactive calls. The calls are words filed in the database; no cut-off is given here.

Legend:
MGC-803 = assay: Antiproliferative activity against human MGC803 cells after 72 hrs by MTT assay; format: functional, cell-based; settings: MGC-803, 72 h
Outline: (§1)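 Cells seeded 3,000/well, after 24 h medium replaced with compound at 64, 32, 16, 8, 4, 2, 1, 0.5 µM; 72 h exposure, MTT read-out at 570 nm; IC50 given as mean ± SD.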

DU-145 [1] = assay: Antiproliferative activity against human DU145 cells after 72 hrs by MTT assay; format: functional, cell-based; settings: DU-145, 72 h; outline: as §1
MCF7 = assay: Antiproliferative activity against human MCF7 cells after 72 hrs by MTT assay; format: functional, cell-based; settings: MCF7, 72 h; outline: as §1
PC-3 = assay: Antiproliferative activity against human PC3 cells after 72 hrs by MTT assay; format: functional, cell-based; settings: PC-3, 72 h; outline: as §1
DU-145 [2] = assay: Induction of apoptosis in human DU145 cells assessed as formation of apoptotic bodies at 10 uM after 24 hrs in presence of TRAIL by Hoechst 33258 staining-based fluorescence microscopic analysis; format: functional, cell-based
Outline: (§2)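 DU145 seeded 1×10^5/well, adhered overnight, treated 24 h with compound alone or combined with TRAIL; stained with Hoechst 33258 for 30 min in the dark; nuclear morphology examined by fluorescence microscopy.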

DU-145 [3] = assay: Induction of apoptosis in human DU145 cells assessed as chromatin shrinkage at 10 uM after 24 hrs by Hoechst 33258 staining-based fluorescence microscopic analysis; format: functional, cell-based; outline: as §2
DU-145 [4] = assay: Induction of apoptosis in human DU145 cells assessed as increase in caspase-3/7 activity at 10 to 50 uM after 24 hrs by Caspase-Glo 3/7 assay; format: functional, cell-based
Outline: (§3)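 DU145 treated 24 h with compound alone or with TRAIL (100 ng/mL); caspase-3/7 activity measured by Caspase-Glo 3/7 luminescent protocol relative to untreated control; three independent experiments, mean ± SD, Student's t test.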

DU-145 [5] = assay: Induction of apoptosis in human DU145 cells assessed as early apoptotic cells at 10 uM after 24 hrs in presence of TRAIL by Annexin V-FITC/propidium iodide staining-based high content screening assay (reference value: 0.3%); format: functional
Outline: (§4)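 DU145 seeded 3×10^5/well, grown 24 h, treated 24 h with compound alone or plus TRAIL; harvested, stained with Annexin V-FITC/PI per kit protocol, quantified by high content screening; mean ± SD of three experiments.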

DU-145 [6] = assay: Induction of apoptosis in human DU145 cells assessed as cell rounding at 10 uM after 24 hrs by Hoechst 33258 staining-based fluorescence microscopic analysis; format: functional; outline: as §2
DU-145 [7] = assay: Induction of apoptosis in human DU145 cells assessed as late apoptotic cells at 10 uM after 24 hrs in presence of TRAIL by Annexin V-FITC/propidium iodide staining-based high content screening assay (reference value: 0.2%); format: functional; outline: as §4
DU-145 [8] = assay: Induction of apoptosis in human DU145 cells assessed as necrotic cells at 10 uM after 24 hrs in presence of TRAIL by Annexin V-FITC/propidium iodide staining-based high content screening assay (reference value: 1.6%); format: functional; outline: as §4
DU-145 [9] = assay: Induction of apoptosis in human DU145 cells assessed as increase in caspase-3/7 activity at 10 uM after 24 hrs in presence of TRAIL by Caspase-Glo 3/7 assay relative to control; format: functional; outline: as §3
DU-145 [10] = assay: Induction of apoptosis in human DU145 cells assessed as viable cells at 10 uM after 24 hrs by Annexin V-FITC/propidium iodide staining-based high content screening assay (reference value: 97.9%); format: functional; settings: DU-145, 24 h, read-out: Activity; outline: as §4
DU-145 [11] = assay: Growth inhibition of human DU145 cells at 5 uM by MTT assay; format: functional, cell-based; settings: TDE = time-dependent effect
Outline: (§5)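 DU145 growth inhibition measured by MTT; time course at 24, 48 and 72 h; combination arm used recombinant TRAIL at 100 ng/mL together with compound (2.5 or 5.0 µM); mean ± SD, experiment repeated three times, Student's t test.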

DU-145 [12] = assay: Induction of apoptosis in human DU145 cells assessed as cell rounding at 10 uM after 24 hrs in presence of TRAIL by Hoechst 33258 staining-based fluorescence microscopic analysis; format: functional; outline: as §2
DU-145 [13] = assay: Inhibition of colony formation in human DU145 cells after 21 days by crystal violet staining-based assay; format: functional, cell-based
Outline: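 DU145 seeded 4000/well, grown 4 days, then medium with compound at various concentrations for 21 days; PBS washed, fixed in 4% paraformaldehyde, stained with 0.1% crystal violet; colonies (>10 cells) counted; inhibition = (1 − treated/control colonies) × 100%.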

DU-145 [14] = assay: Induction of apoptosis in human DU145 cells assessed as necrotic cells at 10 uM after 24 hrs by Annexin V-FITC/propidium iodide staining-based high content screening assay (reference value: 1.6%); format: functional; outline: as §4
DU-145 [15] = assay: Induction of apoptosis in human DU145 cells assessed as formation of apoptotic bodies at 10 uM after 24 hrs by Hoechst 33258 staining-based fluorescence microscopic analysis; format: functional, cell-based; outline: as §2
DU-145 [16] = assay: Induction of apoptosis in human DU145 cells assessed as early apoptotic cells at 10 uM after 24 hrs by Annexin V-FITC/propidium iodide staining-based high content screening assay (reference value: 0.3%); format: functional; outline: as §4
DU-145 [17] = assay: Induction of apoptosis in human DU145 cells assessed as late apoptotic cells at 10 uM after 24 hrs by Annexin V-FITC/propidium iodide staining-based high content screening assay (reference value: 0.2%); format: functional; outline: as §4
DU-145 [18] = assay: Induction of apoptosis in human DU145 cells assessed as viable cells at 10 uM after 24 hrs in presence of TRAIL by Annexin V-FITC/propidium iodide staining-based high content screening assay (reference value: 97.9%); format: functional; settings: DU-145, 24 h, read-out: Activity; outline: as §4
DU-145 [19] = assay: Growth inhibition of human DU145 cells at 5 uM after 24 to 48 hrs by MTT assay; format: functional, cell-based; outline: as §5
DU-145 [20] = assay: Growth inhibition of human DU145 cells at 5 uM after 72 hrs in presence of TRAIL by MTT assay relative to control; format: functional; settings: DU-145, 72 h, read-out: GI; outline: as §5
DU-145 [21] = assay: Induction of apoptosis in human DU145 cells assessed as chromatin shrinkage at 10 uM after 24 hrs in presence of TRAIL by Hoechst 33258 staining-based fluorescence microscopic analysis; format: functional, cell-based; outline: as §2

Row | Structure (SMILES) | IC50 (MGC-803) | IC50 (DU-145 [1]) | IC50 (MCF7) | IC50 (PC-3) | further results
1 | Cc1ccc(C(C)C)c(OCCSC(=S)N[C@H]2CCOC2=O)c1 | 43.4 µM | > 64 µM | > 64 µM | > 64 µM | –
2 | Cc1cc(Cl)ccc1NCC(=O)N[C@H]1CCOC1=O | > 64 µM | > 64 µM | > 64 µM | > 64 µM | –
3 | CCCCCCCCCCSC(=S)N[C@H]1CCOC1=O | > 64 µM | > 64 µM | > 64 µM | > 64 µM | –
4 | O=C(COc1ccc(C(=O)/C=C/c2ccc(F)c(F)c2)cc1)N[C@H]1CCOC1=O | > 64 µM | 19.8 µM | > 64 µM | 21.9 µM | –
5 | O=C(COc1ccc(C(=O)/C=C/c2cccc(Cl)c2)cc1)N[C@H]1CCOC1=O | 29.1 µM | 3.7 µM | 20.9 µM | 4.99 µM | –
6 | CC(=O)c1ccc(OCCSC(=S)N[C@H]2CCOC2=O)cc1 | > 64 µM | 32.6 µM | > 64 µM | 46.9 µM | –
7 | O=C(COc1ccc(C(=O)/C=C/c2ccccc2Br)cc1)N[C@H]1CCOC1=O | 12.2 µM | 3.54 µM | 15.2 µM | 3.26 µM | –
8 | O=C(COc1ccc(C(=O)/C=C/c2ccc(Cl)cc2Cl)cc1)N[C@H]1CCOC1=O | 26.5 µM | 8.61 µM | 34.4 µM | 8.04 µM | –
9 | O=C(CNc1ccc(Cl)cc1Cl)N[C@H]1CCOC1=O | > 64 µM | > 64 µM | > 64 µM | > 64 µM | –
10 | O=C1OCC[C@@H]1NC(=S)SCCOc1ccccc1Cc1ccccc1 | 32.3 µM | > 64 µM | 39.5 µM | > 64 µM | –
11 | O=C1OCC[C@@H]1NC(=S)SCCOc1ccc([N+](=O)[O-])cc1 | > 100 µM | 31 µM | > 64 µM | 32.5 µM | –
12 | O=C(CNc1ccccc1F)N[C@H]1CCOC1=O | > 64 µM | > 64 µM | > 64 µM | > 64 µM | –
13 | O=C(CNc1ccc(Br)cc1)N[C@H]1CCOC1=O | > 64 µM | > 64 µM | > 64 µM | > 64 µM | –
14 | O=C(CNc1ccc(Cl)cc1)N[C@H]1CCOC1=O | > 64 µM | > 64 µM | > 64 µM | > 64 µM | –
15 | O=C1OCC[C@@H]1NC(=S)SCCOc1ccc(Cl)cc1 | 51.1 µM | > 64 µM | 50.5 µM | > 64 µM | –
16 | O=C1OCC[C@@H]1NC(=S)SCCOc1ccccc1[N+](=O)[O-] | 47 µM | 33.4 µM | > 64 µM | 24 µM | –
17 | O=C(CNc1ccc(F)cc1)N[C@H]1CCOC1=O | > 64 µM | > 64 µM | > 64 µM | > 64 µM | –
18 | O=C(COc1ccc(C(=O)/C=C/c2ccc(Br)cc2)cc1)N[C@H]1CCOC1=O | 51 µM | 51.7 µM | > 64 µM | > 64 µM | –

Row | Structure (SMILES) | IC50 (MGC-803) | IC50 (DU-145 [1]) | IC50 (MCF7) | IC50 (PC-3) | further results
19 | O=C1OCC[C@@H]1NC(=S)SCCOc1ccccc1 | 53.8 µM | 63.8 µM | > 64 µM | > 64 µM | –
20 | CCCCCCCCCC(=O)CC(=O)N[C@H]1CCOC1=O | 29.5 µM | 19.3 µM | 26.2 µM | 22.5 µM | Activity (DU-145 [2]): Active; Activity (DU-145 [3]): Active; Activity (DU-145 [4]): Active; Activity (DU-145 [5]): 12.2%; Activity (DU-145 [6]): Active; Activity (DU-145 [7]): 9.7%; Activity (DU-145 [8]): 0.2%; fold change (FC) (DU-145 [9]): 2; viability at 10 µM (DU-145 [10]): 89.2%; growth inhibition (GI) (DU-145 [11]): Tde; Activity (DU-145 [12]): Active; inhibition (DU-145 [13]): Dose-dependent effect; Activity (DU-145 [14]): 0.5%; Activity (DU-145 [15]): Active; Activity (DU-145 [16]): 9.2%; Activity (DU-145 [17]): 1.1%; viability at 10 µM (DU-145 [18]): 77.9%; Activity (DU-145 [19]): Active; inhibition of growth at 5 µM (DU-145 [20]): 20%; Activity (DU-145 [21]): Active
21 | O=C(COc1ccc(C(=O)/C=C/c2ccc(F)cc2)cc1)N[C@H]1CCOC1=O | > 64 µM | 18.8 µM | > 64 µM | 15.6 µM | –
22 | O=C(COc1ccc(C(=O)/C=C/c2cccc([N+](=O)[O-])c2)cc1)N[C@H]1CCOC1=O | > 64 µM | 41.8 µM | > 64 µM | 56.2 µM | –
23 | CCOc1ccccc1OCCSC(=S)N[C@H]1CCOC1=O | > 64 µM | 28.2 µM | > 64 µM | 24.1 µM | –
24 | CC(C)(C)c1ccc(/C=C/C(=O)c2ccc(OCC(=O)N[C@H]3CCOC3=O)cc2)cc1 | 17.2 µM | 6.57 µM | 16.4 µM | 10.6 µM | –
25 | C=CCc1ccc(OCCSC(=S)N[C@H]2CCOC2=O)c(OC)c1 | 27.9 µM | > 64 µM | > 64 µM | > 64 µM | –
26 | CC(C)c1ccc(/C=C/C(=O)c2ccc(OCC(=O)N[C@H]3CCOC3=O)cc2)cc1 | 16.8 µM | 13.1 µM | 23.4 µM | 4.66 µM | –
27 | O=C(CNc1ccccc1)N[C@H]1CCOC1=O | > 64 µM | > 64 µM | > 64 µM | > 64 µM | –
28 | O=C1OCC[C@@H]1NC(=S)SCCOc1cccc2ccccc12 | > 64 µM | > 64 µM | > 64 µM | > 64 µM | –
29 | O=C(CNc1cccc(Cl)c1)N[C@H]1CCOC1=O | > 64 µM | > 64 µM | > 64 µM | > 64 µM | –
30 | O=C(CNc1ccccc1Cl)N[C@H]1CCOC1=O | > 64 µM | > 64 µM | > 64 µM | > 64 µM | –
31 | O=C(COc1ccc(C(=O)/C=C/c2ccccc2)cc1)N[C@H]1CCOC1=O | > 64 µM | 48.3 µM | > 64 µM | 56.8 µM | –
32 | O=C(COc1ccc(C(=O)/C=C/c2cccc(F)c2)cc1)N[C@H]1CCOC1=O | > 64 µM | 17.2 µM | > 64 µM | 23.2 µM | –
33 | COc1ccccc1/C=C/C(=O)c1ccc(OCC(=O)N[C@H]2CCOC2=O)cc1 | 39.4 µM | 10.1 µM | > 64 µM | 7.24 µM | –
34 | O=C(COc1ccc(C(=O)/C=C/c2cccc(Br)c2)cc1)N[C@H]1CCOC1=O | 11.9 µM | 9.8 µM | 28.3 µM | 7.89 µM | –
35 | CC(C)c1ccc(NCC(=O)N[C@H]2CCOC2=O)cc1 | > 64 µM | > 64 µM | > 64 µM | > 64 µM | –
